Laboratory results as given in ChEMBL document CHEMBL5104104, “Inhibition of N-type calcium ion channels by tricyclic antidepressants - experimental and theoretical justification for their use for neuropathic pain” (RSC Med Chem, 2022).

biological target: Voltage-dependent N-type calcium channel subunit alpha-1B (Homo sapiens, UniProt Q00975); assay: Inhibition of endogenous human CaV2.2 in human SH-SY5Y cells in presence of nifedipine by Calcium 4 dye based calcium influx fluorescence-imaging assay; assay type: cell-based
In short: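 SH-SY5Y neuroblastoma cells with endogenous Cav2.2, seeded 48 h before assay and loaded with Calcium 4 dye in HEPES buffer pH 7.4 with 0.1% BSA and 10 µM nifedipine (30 min, 37 °C). Compound preincubated 300 s. Channels then opened with 90 mM KCl plus 5 mM CaCl2, fluorescence read 300 s more. 3-fold serial dilutions from 100 µM (1% DMSO). IC50 from concentration–response curves, mean ± SEM, n = 3–5.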

Chain of Voltage-dependent N-type calcium channel subunit alpha-1B (Q00975 whole entry): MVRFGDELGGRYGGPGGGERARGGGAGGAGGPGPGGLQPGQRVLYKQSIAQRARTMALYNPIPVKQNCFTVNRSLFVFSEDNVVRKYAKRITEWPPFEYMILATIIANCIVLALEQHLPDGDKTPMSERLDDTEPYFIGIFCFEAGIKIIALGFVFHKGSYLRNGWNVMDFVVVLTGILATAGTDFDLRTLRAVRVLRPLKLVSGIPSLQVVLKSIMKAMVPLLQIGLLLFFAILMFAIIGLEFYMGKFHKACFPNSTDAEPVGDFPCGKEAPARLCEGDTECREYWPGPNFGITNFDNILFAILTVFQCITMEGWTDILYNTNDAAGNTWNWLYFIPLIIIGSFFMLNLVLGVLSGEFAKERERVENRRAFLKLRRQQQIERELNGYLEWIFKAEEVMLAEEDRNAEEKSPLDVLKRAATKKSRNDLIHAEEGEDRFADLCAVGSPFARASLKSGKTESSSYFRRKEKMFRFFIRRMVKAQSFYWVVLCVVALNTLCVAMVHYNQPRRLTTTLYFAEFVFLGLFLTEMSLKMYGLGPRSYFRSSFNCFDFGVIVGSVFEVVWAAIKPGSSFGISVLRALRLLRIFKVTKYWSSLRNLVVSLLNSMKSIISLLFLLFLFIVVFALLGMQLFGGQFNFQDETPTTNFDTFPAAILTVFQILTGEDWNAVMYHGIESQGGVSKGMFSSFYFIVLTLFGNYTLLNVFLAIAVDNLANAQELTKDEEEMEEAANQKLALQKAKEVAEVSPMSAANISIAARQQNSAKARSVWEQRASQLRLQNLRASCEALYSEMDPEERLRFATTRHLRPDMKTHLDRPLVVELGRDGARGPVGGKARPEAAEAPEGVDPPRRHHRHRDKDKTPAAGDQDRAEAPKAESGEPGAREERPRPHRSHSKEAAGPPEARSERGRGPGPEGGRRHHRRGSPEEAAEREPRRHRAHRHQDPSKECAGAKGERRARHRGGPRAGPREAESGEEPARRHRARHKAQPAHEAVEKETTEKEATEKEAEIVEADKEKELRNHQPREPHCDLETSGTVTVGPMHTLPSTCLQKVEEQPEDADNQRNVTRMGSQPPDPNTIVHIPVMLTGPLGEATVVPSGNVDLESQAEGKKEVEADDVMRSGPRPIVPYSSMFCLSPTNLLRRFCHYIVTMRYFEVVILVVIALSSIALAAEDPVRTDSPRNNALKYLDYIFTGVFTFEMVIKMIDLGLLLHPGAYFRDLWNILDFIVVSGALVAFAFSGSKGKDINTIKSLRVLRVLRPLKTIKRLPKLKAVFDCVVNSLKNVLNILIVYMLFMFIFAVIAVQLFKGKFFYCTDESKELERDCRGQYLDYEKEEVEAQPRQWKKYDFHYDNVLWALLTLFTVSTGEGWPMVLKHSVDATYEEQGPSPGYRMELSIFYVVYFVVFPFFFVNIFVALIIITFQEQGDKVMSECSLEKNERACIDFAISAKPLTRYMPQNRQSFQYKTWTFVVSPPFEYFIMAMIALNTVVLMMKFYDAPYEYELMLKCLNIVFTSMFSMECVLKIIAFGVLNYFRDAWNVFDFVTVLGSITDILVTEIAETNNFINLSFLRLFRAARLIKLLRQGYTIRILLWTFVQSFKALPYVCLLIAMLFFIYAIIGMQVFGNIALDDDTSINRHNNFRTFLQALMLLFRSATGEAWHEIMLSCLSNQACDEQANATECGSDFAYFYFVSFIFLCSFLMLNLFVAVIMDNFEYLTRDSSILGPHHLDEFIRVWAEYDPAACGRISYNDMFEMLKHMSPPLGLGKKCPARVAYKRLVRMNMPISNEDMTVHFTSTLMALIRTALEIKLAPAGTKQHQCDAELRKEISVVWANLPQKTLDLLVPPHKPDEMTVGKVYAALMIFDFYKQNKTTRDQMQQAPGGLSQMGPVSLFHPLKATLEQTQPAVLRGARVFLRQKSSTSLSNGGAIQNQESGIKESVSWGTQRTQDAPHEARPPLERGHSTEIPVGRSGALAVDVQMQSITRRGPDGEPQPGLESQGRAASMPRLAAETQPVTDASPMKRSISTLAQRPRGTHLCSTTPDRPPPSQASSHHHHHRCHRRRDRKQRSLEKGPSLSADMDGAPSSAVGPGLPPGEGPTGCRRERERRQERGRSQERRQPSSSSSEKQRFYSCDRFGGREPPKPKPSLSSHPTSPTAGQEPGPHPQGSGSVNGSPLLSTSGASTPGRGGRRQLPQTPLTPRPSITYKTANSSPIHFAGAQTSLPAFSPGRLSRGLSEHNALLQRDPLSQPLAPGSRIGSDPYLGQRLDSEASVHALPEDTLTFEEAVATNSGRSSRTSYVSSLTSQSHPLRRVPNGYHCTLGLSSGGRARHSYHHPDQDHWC

IC50 [µM] | SMILES
18 | CC(CN1c2ccccc2Sc2ccccc21)N(C)C (stereo not drawn) [PROMETHAZINE]
18 | CN(C)CC/C=C1\c2ccccc2COc2ccccc21 [E-DOXEPIN]
10 | CN(C)CCC=C1c2ccccc2C=Cc2ccccc21 [CYCLOBENZAPRINE]
9 | CN(C)CCCN1c2ccccc2CCc2ccc(Cl)cc21 [CLOMIPRAMINE]
14 | CNCCCC1c2ccccc2C=Cc2ccccc21 [PROTRIPTYLINE]
10 | CNCCCC12CCC(c3ccccc31)c1ccccc12 [MAPROTILINE]
10 | CNCCC=C1c2ccccc2CCc2ccccc21 [NORTRIPTYLINE]
24 | OCCN1CCN(CCCN2c3ccccc3C=Cc3ccccc32)CC1 [OPIPRAMOL]
22 | CN(C)CCCN1c2ccccc2CCc2ccccc21 [IMIPRAMINE]
11 | CC(CN(C)C)CN1c2ccccc2CCc2ccccc21 (stereo not drawn) [TRIMIPRAMINE]
27 | Clc1ccc2c(c1)C(N1CCNCC1)=Nc1ccccc1O2 [AMOXAPINE]
11 | CNCCCN1c2ccccc2CCc2ccccc21 [DESIPRAMINE]

SMILES | IC50 [µM]
CN(C)CCC=C1c2ccccc2CCc2ccccc21 [AMITRIPTYLINE] | 12
